Bioassay records: PubChem BioAssay, several laboratories
A selection: hits, their analogues and other compounds. The true share with any hit is near 12%.
RAM inhibit: blocks the yeast RAM network. inhibition, % at 50 µM. hit rate 1.8% among 190,000. AID 868. S. cerevisiae dse1pr::URA3 reporter, 5-FOA growth OD615, 2 d; analog-sensitive cbk1-as2 kinase mutant strain;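 active = inhibition above a set limit, 3 SD over mean compound inhibition, cut at about 8.4% in these data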;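 also: 0% = DMSO-only wells with no growth and 100% = 10 µM 1-NA-PP1 full growth; inhibition rescues growth on 5-FOA so higher OD means more RAM inhibition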
WT yeast gro inh: growth inhibition of WT yeast, mitochondrial fusion screen; hit rate 2.1% among 190,000; mitochondrial fusion phenotypic screen, WT strain; inhibition, % at 10 µM; in the data active = inhibition above about 58%; tested in S. cerevisiae
L major viab: reduces viability of Leishmania major promastigotes | resazurin fluorescence viability | inhibition, % at 10 µM | hit rate 9% among 200,000 | AID 1063; in the data active = inhibition above about 50%;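 also: promastigotes grown with compound for 44 hours at 28 °C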
ABCG2 block: inhibitors of human ABCG2 transporter, ABCB1 counter-screen. Q9UNQ0. IgMXP3 cells, JC-1 efflux, flow cytometry. inhibition, % at 6.6 µM. hit rate 0.1% among 190,000;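 active = inhibition above 80%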;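 also: 0% = DMSO and 100% = nicardipine control wells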
Target sequence (Q9UNQ0 whole entry, looked up): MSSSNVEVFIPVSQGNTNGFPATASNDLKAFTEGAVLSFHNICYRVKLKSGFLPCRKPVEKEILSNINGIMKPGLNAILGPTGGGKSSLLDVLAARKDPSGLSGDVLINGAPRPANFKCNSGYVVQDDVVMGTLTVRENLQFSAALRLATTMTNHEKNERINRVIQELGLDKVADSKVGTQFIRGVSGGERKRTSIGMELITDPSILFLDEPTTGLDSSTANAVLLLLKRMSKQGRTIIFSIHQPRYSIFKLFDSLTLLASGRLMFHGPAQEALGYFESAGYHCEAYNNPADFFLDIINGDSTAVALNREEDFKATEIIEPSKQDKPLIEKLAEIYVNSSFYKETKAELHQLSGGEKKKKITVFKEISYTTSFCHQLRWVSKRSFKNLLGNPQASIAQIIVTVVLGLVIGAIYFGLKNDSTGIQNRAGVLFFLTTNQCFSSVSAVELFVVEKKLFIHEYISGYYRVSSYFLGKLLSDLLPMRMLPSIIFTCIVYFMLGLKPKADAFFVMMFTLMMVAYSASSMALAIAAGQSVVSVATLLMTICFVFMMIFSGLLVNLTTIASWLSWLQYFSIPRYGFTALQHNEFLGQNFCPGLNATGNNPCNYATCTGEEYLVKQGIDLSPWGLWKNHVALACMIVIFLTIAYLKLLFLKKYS
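material = IgMXP3 (ABCG2) plus far-red-tagged CCRF-Adr (ABCB1) cells | amount = 3 million cells/mL, equal mix of both lines | also added = JC-1 transporter substrate | dosing = one concentration, 6.6 µM final | schedule = 10 min at 25 °C | measured by = flow cytometric JC-1 green MFI at 530 nm | read-out basis = percent efflux inhibition, scaled nicardipine 100% to DMSO 0%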
ABCB1 block: blocks JC-1 efflux by human ABCB1 transporter; CCRF-Adr cells, flow cytometry; AID 1326; P08183; hit rate 0.067% among 190,000; inhibition, % at 6.6 µM; in the data active = inhibition above about 40%;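 also: 0% = vehicle and 100% = reference inhibitor; higher value means more JC-1 retained so stronger ABCB1 efflux block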
Active calls of the source: *; · = no result given.

SMILES | RAM inhibit | WT yeast gro inh | L major viab | ABCG2 block | ABCB1 block
Cc1ccc(S(=O)(=O)CCNC(=O)Cc2ccc(Cl)cc2)cc1 | -1 | -7 | 0 | 5 | 1
COc1ccccc1NS(=O)(=O)c1cccc(C(=O)N/N=C/c2cn(-c3ccccc3)nc2-c2ccccc2)c1 | 5 | 2 | 53* | -5 | 0
Cn1cccc1/C=C1\SC(=O)N(CC(=O)Nc2ccc(Cl)cc2)C1=O | 4 | 15 | -8 | 2 | 0
Clc1ccc(Cn2c(CN3CCCC3)nc3ccccc32)cc1 | 2 | 31 | 100* | 5 | 2
CCCCCC1(C)NC(=S)N(c2ccccc2)N1 (stereo not given) | 0 | 38 | 53* | 12 | 0
N#Cc1c(Cl)c(Cl)c2nnc(-c3ccc(Br)cc3)n2c1Cl | 4 | 6 | -5 | 2 | 0
CCN1CCN(S(=O)(=O)c2ccc(Oc3ccccc3OC)cc2)CC1 | 1 | -5 | -4 | 31 | 2
c1ccc2c(-c3cn4ccccc4n3)c[nH]c2c1 | 2 | 1 | 3 | 2 | 1
Cc1ccc(NC(=O)c2nn(C34CC5CC(CC(C5)C3)C4)cc2[N+](=O)[O-])cc1 | 5 | 23 | 59* | 7 | 1
CC(C)CN1C(=O)c2ccc(NC(=O)Cc3ccccc3)cc2C1=O | 5 | -6 | -8 | 40 | 2
CN(C)S(=O)(=O)c1cccc(N=C2NN=C(c3ccccc3)CS2)c1 | 3 | 20 | -6 | -2 | -1
CC(C)c1nc(N2CCN(C(=O)c3ccccc3)CC2)c(C#N)c2c1COC(C)(C)C2 | 2 | 25 | 74* | 2 | 2
CC(=O)Nc1ccc(NC(=O)Cc2ccc(S(=O)(=O)N3CCCCC3)s2)cc1 | 1 | -6 | 0 | 0 | -3
CNC(=O)COC(=O)[C@@H](Nc1ccc(S(=O)(=O)N2CCOCC2)cc1[N+](=O)[O-])C(C)C | 1 | -13 | 55* | 4 | 0
CCOc1ccccc1N1CCN(C(=O)c2c(-c3ccccc3Cl)noc2C)CC1 | 0 | -31 | 71* | -10 | 1
COc1ccccc1NC(=O)/C(C#N)=C/c1cc([N+](=O)[O-])ccc1N1CCCC1 | 4 | 24 | 4 | 7 | 4
Cc1nc(NC(=O)COC(=O)CCS(=O)(=O)c2ccccc2Cl)c(Cl)cc1Cl | 2 | 61* | 3 | 1 | 1
CC1Cc2ccccc2N1S(=O)(=O)c1cccc(C(=O)NCCCO)c1 (stereo not given) | 0 | -12 | 6 | 6 | 1
CCOc1[nH]n(-c2ccccc2)c(=O)c1C=Nc1ccc(OC)cc1 | 9.0* | 4 | 1 | 11 | 4
CCN(CC)S(=O)(=O)c1ccc(C(=O)OCCN2C(=O)c3cccc4c(N5CCOCC5)ccc(c34)C2=O)cc1 | 10* | 5 | 21 | 4 | 0
CCC(=O)c1ccc(-c2ccccc2)cc1 | 1 | 7 | 2 | 2 | 0
CCc1nnc(N/N=C/c2c(C)[nH]c3ccccc23)n1N | 0 | -28 | 35 | -1 | 0
Cc1coc2c(C)c3oc(=O)cc(-c4ccccc4)c3cc12 | · | · | -1 | · | ·
OC(CCCN1CCC(O)(c2ccc(Cl)cc2)CC1)c1ccc(F)cc1 (stereo not given) | 1 | 5 | 96* | -2 | -1
O=C(NCc1ccco1)C1CCN(C(=O)c2cc3sccc3n2Cc2ccc(F)cc2)CC1 | 3 | 15 | 79* | 1 | 0
SMILES | RAM inhibit | WT yeast gro inh | L major viab | ABCG2 block | ABCB1 block
CCN(CC)CCCNc1nc2cc(OC)c(OC)cc2c2nc(-c3ccccc3)nn12 | -1 | 26 | 101* | 3 | 1
CCOc1ccc(NC(=O)c2ccc(NCC(=O)N3CCCCCC3)cc2)cc1 | 3 | -12 | 0 | 3 | 0
Cc1cc(N/N=C/c2ccc(Cl)cc2Cl)nc(NCc2ccccc2)n1 | -1 | 83* | 62* | 5 | 1
Cc1ccc2c(Cl)cc(Cl)c(OCC(=O)Nc3cc(S(=O)(=O)N(C)C)ccc3C)c2n1 | 3 | 32 | 69* | 27 | 6
CCCSc1nc(C)c(-c2csc(C(C#N)=C3CCCC3)n2)cc1C#N | 8.9* | 3 | 29 | 1 | 0
C=CCn1c(SCc2csc(-c3ccc(Cl)cc3)n2)nnc1-c1ccccc1OC | 1 | 57 | 70* | 52 | 2
CC1=CC(C)(C)Nc2ccc(OC(=O)CCN3C(=O)c4ccccc4C3=O)cc21 | 3 | -10 | 79* | 3 | 3
O=C(NC(=S)N(CC1CCC1)CC1CCCO1)c1cccc([N+](=O)[O-])c1 (stereo not given) | 1 | 53 | 1 | 3 | 0
COc1ccc(-c2cnnn2-c2ccc(NC(=O)c3ccc(S(=O)(=O)N4CCCCC4)cc3)cc2)cc1 | 9.8* | 8 | 99* | 2 | 1
Cc1ccc(O)c(C(=O)c2cc(C#N)c(=O)n(Cc3ccccc3)c2)c1 | 2 | -6 | 12 | 3 | 1
CCOC(=O)c1cc(-c2ccccc2)sc1NC(=O)CN1C(=O)NC(CC)(c2ccccc2)C1=O (stereo not given) | 3 | -3 | 51* | 1 | 1
O=C(C1=C[C@@H](c2csc3ccccc23)C[C@@H](OCc2ccc(CO)cc2)O1)N1CCOCC1 | -1 | -3 | 15 | 6 | 3
CCC(c1nnnn1Cc1cccs1)N1CCN(C(=O)c2ccco2)CC1 (stereo not given) | 0 | -2 | 4 | -1 | 0
COc1ccccc1N1CCN(S(=O)(=O)c2cnc[nH]2)CC1 | 1 | 4 | -8 | 0 | 0
O=C(NC1=C(Nc2ccc(Cl)cc2)C(=O)c2ccccc2C1=O)c1ccccc1 | 2 | 79* | 78* | 3 | 0
Cc1cc(N2CCCCC2)n2ncc(-c3ccc(Cl)cc3)c2n1 | 4 | 58* | 3 | 1 | 0
O=C(CCC1CCCN(C(=O)c2ccc3cc[nH]c3c2)C1)NCc1ccc(F)c(F)c1 (stereo not given) | 3 | -19 | -5 | 4 | 0
Cc1cc2cc(CCNC(=O)c3ccc(Br)o3)c(=O)[nH]c2cc1C | 1 | 96* | 4 | 2 | 0
CCn1c(P(C)(=O)O)nc2cc(NC(=O)c3ccccc3Cl)ccc21 | 0 | -6 | 2 | 1 | 0
Cc1oc(/C=N/NC(=O)CC2(C)OCCO2)cc1Br | 0 | -13 | -4 | 2 | 0
COC(=O)c1cccc(NC(=O)CCNC(=O)c2ccc([N+](=O)[O-])cc2)c1 | 1 | -2 | 11 | 1 | 0
OCCNc1c2ccccc2nc2ccccc12 | 2 | 2 | 100* | 3 | 1
O=C(C[n+]1ccccc1)Nc1ccc(Oc2ccccc2)cc1 | 0 | 7 | 17 | 0 | 0
COc1ccc(OC)c(N=C(N)N=C(N)N)c1 | 0 | 0 | -7 | 4 | 0
COc1cccc(/C=C2\N=C(SC)SC2=O)c1OC | 9.6* | 9 | 7 | 55 | 1
